{"source": "ChEMBL document CHEMBL1126664", "about": "“Pyrazoline bisphosphonate esters as novel antiinflammatory and antiarthritic agents” (1993)", "format_in_all_cases": "functional", "key": {"[1]": {"test_system": "Mus musculus", "assay": "Inhibition of delayed type hypersensitivity granuloma results at 200 mg/kg in wet weight", "in_short": "(§1)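 Groups of 10 female CF-1 mice (25 g) were sensitised sc over the inguinal lymph node with mBSA emulsion in Freund's incomplete adjuvant plus dextran. Two mBSA-soaked hydroxyapatite disks were implanted per mouse. Sc dosing ran daily from implantation to day 9, then granulomas were excised for wet and dry weights. Student's paired t test.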"}, "[2]": {"test_system": "Mus musculus", "assay": "Inhibition of delayed type hypersensitivity granuloma results at 200 mg/kg in dry weight", "in_short": "as §1"}, "[3]": {"test_system": "Mus musculus", "assay": "Inhibition of delayed type hypersensitivity granuloma results at 100 mg/kg in wet weight", "in_short": "as §1"}, "[4]": {"test_system": "Mus musculus", "assay": "Inhibition of delayed type hypersensitivity granuloma results at 100 mg/kg in dry weight", "in_short": "as §1"}, "[5]": {"test_system": "Rattus norvegicus", "assay": "Inhibition of rat adjuvant induced polyarthritis (AIP) at the dose of 15 mg/kg in the non-njected paw", "in_short": "(§2)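 Rats received adjuvant (M. tuberculosis in mineral oil) into the left hindpaw on day 0. Compounds in sterile saline, pH 7.0, were given sc once daily for 28 days, with sc vehicle arthritic controls. Paw volume change in injected and noninjected hindpaws was measured on day 28 by mercury-displacement plethysmography.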"}, "[6]": {"test_system": "Mus musculus", "assay": "Inhibition of antigen-induced arthritis (AIA) in mice at the dose of 50 mg/kg in the non-injected paw"}, "[7]": {"test_system": "Rattus norvegicus", "assay": "Inhibition of rat adjuvant induced polyarthritis (AIP) at the dose of 15 mg/kg in the injected paw", "in_short": "as §2"}, "[8]": {"test_system": "Mus musculus", "assay": "Inhibition of antigen-induced arthritis (AIA) in mice at the dose of 100 mg/kg in the non-injected paw"}, "[9]": {"test_system": "Mus musculus", "assay": "Inhibition of antigen-induced arthritis (AIA) in mice at the dose of 200 mg/kg in the non-injected paw"}, "[10]": {"test_system": "Rattus norvegicus", "assay": "Inhibition of rat adjuvant induced polyarthritis (AIP) at the dose of 100 mg/kg in the injected paw", "in_short": "as §2"}, "[11]": {"test_system": "Rattus norvegicus", "assay": "Inhibition of rat adjuvant induced polyarthritis (AIP) at the dose of 100 mg/kg in the non-injected paw", "in_short": "as §2"}, "[12]": {"test_system": "Mus musculus", "assay": "Inhibition of antigen-induced arthritis (AIA) in mice at the dose of 100 mg/kg", "in_short": "(§3)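 Mice were immunised, boosted after 7 days, and challenged 14 days later with 200 μg mBSA in saline into the left rear stifle joint. Dosing was sc in saline at pH 7.0, 5 of 7 days, from challenge (day 0) to day 28. H&E sagittal joint sections were graded 1–5 each for soft tissue inflammation, pannus, and cartilage and bone erosion, then summed (max 20). One-way ANOVA vs vehicle.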"}, "[13]": {"test_system": "Rattus norvegicus", "assay": "Inhibition of rat adjuvant induced polyarthritis (AIP) at the dose of 15 mg/kg in the non-injected paw", "in_short": "as §2"}, "[14]": {"test_system": "Rattus norvegicus", "assay": "Inhibition of rat adjuvant induced polyarthritis (AIP) at the dose of 5 mg/kg in the injected paw", "in_short": "as §2"}, "[15]": {"test_system": "Rattus norvegicus", "assay": "Inhibition of rat adjuvant-induced polyarthritis (AIP) at the dose of 5 mg/kg in the non-injected paw", "in_short": "as §2"}, "[16]": {"test_system": "Mus musculus", "assay": "Inhibition of delayed type hypersensitivity granuloma results at 50 mg/kg in dry weight", "in_short": "as §1"}, "[17]": {"test_system": "Mus musculus", "assay": "Inhibition of delayed type hypersensitivity granuloma results at 25 mg/kg in dry weight", "in_short": "as §1"}, "[18]": {"test_system": "Mus musculus", "assay": "Inhibition of delayed type hypersensitivity granuloma results at 50 mg/kg in wet weight", "in_short": "as §1"}, "[19]": {"test_system": "Rattus norvegicus", "assay": "Inhibition of rat adjuvant induced polyarthritis (AIP) at the dose of 60 mg/kg in the injected paw", "in_short": "as §2"}, "[20]": {"test_system": "Mus musculus", "assay": "Inhibition of delayed type hypersensitivity granuloma results at 25 mg/kg in wet weight", "in_short": "as §1"}, "[21]": {"test_system": "Rattus norvegicus", "assay": "Inhibition of rat adjuvant-induced polyarthritis (AIP) at the dose of 60 mg/kg in the non-injected paw", "in_short": "as §2"}, "[22]": {"test_system": "Rattus norvegicus", "assay": "Inhibition of rat adjuvant-induced polyarthritis (AIP) at the dose of 100 mg/kg in the non-injected paw", "in_short": "as §2"}, "[23]": {"test_system": "Mus musculus", "assay": "Inhibition of antigen induced arthritis (AIA) in mice at the dose of 50 mg/kg", "in_short": "as §3"}, "[24]": {"test_system": "Mus musculus", "assay": "Inhibition of antigen induced arthritis (AIA) in mice at the dose of 100 mg/kg", "in_short": "as §3"}, "[25]": {"test_system": "Rattus norvegicus", "assay": "Inhibition of rat adjuvant-induced polyarthritis (AIP) at the dose of 15 mg/kg in the non-injected paw", "in_short": "as §2"}, "[26]": {"test_system": "Rattus norvegicus", "assay": "Inhibition of rat adjuvant-induced arthritis (AIP) at the dose of 15 mg/kg in the non-injected paw", "in_short": "as §2"}, "[27]": {"test_system": "Rattus norvegicus", "assay": "Inhibition of rat adjuvant-induced arthritis (AIP) at the dose of 100 mg/kg in the non-injected paw", "in_short": "as §2"}}}
{"smiles": "CCOP(=O)(OCC)C1(P(=O)(OCC)OCC)CC(C(=O)CC)=NN1", "values": [{"measurement": "inhibition in vivo at 200 mg/kg", "setting": "[1]", "value": 28, "unit": "%"}, {"measurement": "inhibition in vivo at 200 mg/kg", "setting": "[2]", "value": 35, "unit": "%"}]}
{"smiles": "O=C(C1=NNC(P(=O)(O)O)(P(=O)(O)O)C1)c1ccccc1", "values": [{"measurement": "inhibition in vivo at 100 mg/kg", "setting": "[3]", "value": 18, "unit": "%"}, {"measurement": "inhibition in vivo at 100 mg/kg", "setting": "[4]", "value": 19, "unit": "%"}]}
{"smiles": "CCOP(=O)(OCC)C1(P(=O)(OCC)OCC)CC(C(=O)c2ccc(Cl)cc2)=NN1", "values": [{"measurement": "inhibition in vivo at 100 mg/kg", "setting": "[3]", "value": 28, "unit": "%"}, {"measurement": "inhibition in vivo at 100 mg/kg", "setting": "[4]", "value": 33, "unit": "%"}]}
{"smiles": "CCOP(=O)(OCC)C1(P(=O)(OCC)OCC)CC(C(=O)C2CCCCC2)=NN1", "values": [{"measurement": "inhibition in vivo at 15 mg/kg", "setting": "[5]", "value": 14, "unit": "%"}, {"measurement": "inhibition in vivo at 50 mg/kg", "setting": "[6]", "value": 30, "unit": "%"}, {"measurement": "inhibition in vivo at 15 mg/kg", "setting": "[7]", "value": 9, "unit": "%"}, {"measurement": "inhibition in vivo at 100 mg/kg", "setting": "[8]", "value": 3, "unit": "%"}, {"measurement": "inhibition in vivo at 200 mg/kg", "setting": "[9]", "value": 11, "unit": "%"}, {"measurement": "inhibition in vivo at 100 mg/kg", "setting": "[10]", "value": 16, "unit": "%"}, {"measurement": "inhibition in vivo at 100 mg/kg", "setting": "[11]", "value": 29, "unit": "%"}, {"measurement": "inhibition in vivo at 100 mg/kg", "setting": "[3]", "value": 33, "unit": "%"}, {"measurement": "inhibition in vivo at 100 mg/kg", "setting": "[4]", "value": 31, "unit": "%"}]}
{"smiles": "CCOP(=O)(OCC)C1(P(=O)(OCC)OCC)CC(C(=O)c2ccc(Cl)cc2Cl)=NN1", "values": [{"measurement": "inhibition in vivo at 15 mg/kg", "setting": "[7]", "value": 3, "unit": "%"}, {"measurement": "inhibition in vivo at 100 mg/kg", "setting": "[10]", "value": 0, "unit": "%"}, {"measurement": "inhibition in vivo at 100 mg/kg", "setting": "[12]", "value": 0, "unit": "%"}, {"measurement": "inhibition in vivo at 100 mg/kg", "setting": "[11]", "value": 12, "unit": "%"}, {"measurement": "inhibition in vivo at 100 mg/kg", "setting": "[3]", "value": 55, "unit": "%"}, {"measurement": "inhibition in vivo at 15 mg/kg", "setting": "[13]", "value": 38, "unit": "%"}, {"measurement": "inhibition in vivo at 100 mg/kg", "setting": "[4]", "value": 44, "unit": "%"}]}
{"smiles": "CCOP(=O)(OCC)C1(P(=O)(OCC)OCC)CC(C(=O)c2ccc(C)cc2)=NN1", "values": [{"measurement": "inhibition in vivo at 100 mg/kg", "setting": "[3]", "value": 20, "unit": "%"}, {"measurement": "inhibition in vivo at 100 mg/kg", "setting": "[4]", "value": 22, "unit": "%"}]}
{"smiles": "CCOP(=O)(OCC)C1(P(=O)(OCC)OCC)CC(C(=O)c2ccccc2)=NN1CC(=O)OC", "values": [{"measurement": "inhibition in vivo at 100 mg/kg", "setting": "[3]", "value": 1, "unit": "%"}, {"measurement": "inhibition in vivo at 100 mg/kg", "setting": "[4]", "value": 1, "unit": "%"}]}
{"smiles": "CCOP(=O)(OCC)C1(P(=O)(OCC)OCC)CC(C(=O)C(C)(C)C)=NN1", "values": [{"measurement": "inhibition in vivo at 5 mg/kg", "setting": "[14]", "value": 27, "unit": "%"}, {"measurement": "inhibition in vivo at 5 mg/kg", "setting": "[15]", "value": 64, "unit": "%"}, {"measurement": "inhibition in vivo at 50 mg/kg", "setting": "[16]", "value": 48, "unit": "%"}, {"measurement": "inhibition in vivo at 25 mg/kg", "setting": "[17]", "value": 38, "unit": "%"}, {"measurement": "inhibition in vivo at 15 mg/kg", "setting": "[7]", "value": 21, "unit": "%"}, {"measurement": "inhibition in vivo at 50 mg/kg", "setting": "[18]", "value": 51, "unit": "%"}, {"measurement": "inhibition in vivo at 60 mg/kg", "setting": "[19]", "value": 38, "unit": "%"}, {"measurement": "inhibition in vivo at 25 mg/kg", "setting": "[20]", "value": 46, "unit": "%"}, {"measurement": "inhibition in vivo at 100 mg/kg", "setting": "[10]", "value": 21, "unit": "%"}, {"measurement": "inhibition in vivo at 60 mg/kg", "setting": "[21]", "value": 64, "unit": "%"}, {"measurement": "inhibition in vivo at 100 mg/kg", "setting": "[22]", "value": 76, "unit": "%"}, {"measurement": "inhibition in vivo at 50 mg/kg", "setting": "[23]", "value": 28, "unit": "%"}, {"measurement": "inhibition in vivo at 100 mg/kg", "setting": "[3]", "value": 65, "unit": "%"}, {"measurement": "inhibition in vivo at 100 mg/kg", "setting": "[24]", "value": 16, "unit": "%"}, {"measurement": "inhibition in vivo at 15 mg/kg", "setting": "[25]", "value": 55, "unit": "%"}, {"measurement": "inhibition in vivo at 100 mg/kg", "setting": "[4]", "value": 59, "unit": "%"}]}
{"smiles": "CCOP(=O)(OCC)C1(P(=O)(OCC)OCC)CC(C(=O)c2cccc(C)c2)=NN1", "values": [{"measurement": "inhibition in vivo at 15 mg/kg", "setting": "[26]", "value": 54, "unit": "%"}, {"measurement": "inhibition in vivo at 15 mg/kg", "setting": "[7]", "value": 6, "unit": "%"}, {"measurement": "inhibition in vivo at 100 mg/kg", "setting": "[8]", "value": 16, "unit": "%"}, {"measurement": "inhibition in vivo at 100 mg/kg", "setting": "[10]", "value": 3, "unit": "%"}, {"measurement": "inhibition in vivo at 100 mg/kg", "setting": "[27]", "value": 50, "unit": "%"}, {"measurement": "inhibition in vivo at 100 mg/kg", "setting": "[3]", "value": 41, "unit": "%"}, {"measurement": "inhibition in vivo at 100 mg/kg", "setting": "[4]", "value": 41, "unit": "%"}]}
{"smiles": "CCOP(=O)(OCC)C1(P(=O)(OCC)OCC)CC(C(=O)c2ccccc2F)=NN1", "values": [{"measurement": "inhibition in vivo at 100 mg/kg", "setting": "[3]", "value": 20, "unit": "%"}, {"measurement": "inhibition in vivo at 100 mg/kg", "setting": "[4]", "value": 17, "unit": "%"}]}
